Laboratory results from ChEMBL document CHEMBL1124503, “The role of position 4 in angiotensin II antagonism: a structure-activity study” (J Med Chem, 1989).
*1 amine or outer side, *2 acyl side, *3 side chain or, on linkers, in order; H or OH if unused. Where a SMILES comes first, the peptide text is derived from it. [ ]: non-standard residue; d: D form. Phe(4-SO2NH2) = N[C@@H](Cc1ccc(S(N)(=O)=O)cc1)C(=O)O; Phe(4-NO2) = N[C@@H](Cc1ccc([N+](=O)[O-])cc1)C(=O)O; Phe(4-SO3H) = N[C@@H](Cc1ccc(S(=O)(=O)O)cc1)C(=O)O; X2 = CC(=O)NCSc1ccc(C[C@H](N[*:1])C(=O)[*:2])cc1; Phe(4-B(OH)2) = N[C@@H](Cc1ccc(B(O)O)cc1)C(=O)O; X1 = O=C([C@H](Cc1ccc(S)cc1)N[*:1])[*:2]; Phe(4-NH2) = Nc1ccc(C[C@H](N)C(=O)O)cc1; Sar = CNCC(=O)O

How the values were obtained:
[1] = target: Angiotensin II receptor (Rattus norvegicus) (UniProt P29089+P25095+P35351); assay: In vivo blood pressure increase produced by a 1 ug bolus i.v.; type: functional, organism-based
In short: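 Rat blood pressure assay (Regoli et al.); agonist activity read as the mmHg rise in blood pressure after a 1 μg intravenous bolus of compound.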

Oryctolagus cuniculus = species: Oryctolagus cuniculus; assay: Antagonist activity pA2, was measured in the in vitro rabbit aorta strip assay; type: functional; conditions: read-out: pA2 (converted)
In short: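 Isolated rabbit aorta strip (method of Rioux et al.); pA2 against the ANG II dose-response curve, determined at low antagonist doses within the competitive-inhibition range.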

Rattus norvegicus = assay: Residual ANG II-like antagonist activity, ID50 was measured in vivo, in the rat blood pressure assay; type: functional
[2] = tested on: Angiotensin II receptor (Oryctolagus cuniculus); assay: Angiotensin II-like agonist activity, measured in the in vitro rabbit aorta strip assay

Compound | Blood pressure [1] [mmHg] | Kb (Oryctolagus cuniculus) [nM] | ID50 (Rattus norvegicus) [ng min-1 rat-1] | Activity [2] [%]
CC[C@H](C)[C@H](NC(=O)[C@H](Cc1ccc(O)cc1)NC(=O)[C@@H](NC(=O)[C@H](CCCN=C(N)N)NC(=O)CNC)C(C)C)C(=O)N[C@@H](Cc1c[nH]cn1)C(=O)N1CCC[C@H]1C(=O)N[C@H](Cc1ccccc1)C(=O)O | 10 | 1 | 12.5 | –
CC[C@H](C)[C@H](NC(=O)[C@H](Cc1ccccc1)NC(=O)[C@@H](NC(=O)[C@H](CCCN=C(N)N)NC(=O)CNC)C(C)C)C(=O)N[C@@H](Cc1c[nH]cn1)C(=O)N1CCC[C@H]1C(=O)N[C@@H](Cc1ccccc1)C(=O)O (H-[Sar]RVFIHPF-OH) | – | 12.6 | – | 22
CC[C@H](C)[C@H](NC(=O)C1CCCN1C(=O)[C@H](Cc1c[nH]cn1)NC(=O)[C@@H](NC(=O)[C@H](Cc1ccc(O)cc1)NC(=O)[C@@H](NC(=O)[C@H](CCCN=C(N)N)NC(=O)CNC)C(C)C)[C@@H](C)CC)C(=O)O (single isomer, unassigned) | 10 | 0.794 | 10 | –
CC[C@H](C)[C@H](NC(=O)[C@H](Cc1ccc(S(=O)(=O)O)cc1)NC(=O)[C@@H](NC(=O)[C@H](CCCN=C(N)N)NC(=O)CNC)C(C)C)C(=O)N[C@@H](Cc1c[nH]cn1)C(=O)N1CCC[C@H]1C(=O)N[C@@H](Cc1ccccc1)C(=O)O (H-[Sar]RV[Phe(4-SO3H)]IHPF-OH) | – | > 1000 | – | 0
CC[C@H](C)[C@H](NC(=O)[C@H](Cc1ccc(S(N)(=O)=O)cc1)NC(=O)[C@@H](NC(=O)[C@H](CCCN=C(N)N)NC(=O)CNC)C(C)C)C(=O)N[C@@H](Cc1c[nH]cn1)C(=O)N1CCC[C@H]1C(=O)N[C@@H](Cc1ccccc1)C(=O)O (H-[Sar]RV[Phe(4-SO2NH2)]IHPF-OH) | – | – | – | 0.9
CC[C@H](C)[C@H](NC(=O)[C@@H]1CCCN1C(=O)[C@H](Cc1c[nH]cn1)NC(=O)[C@@H](NC(=O)[C@H](Cc1ccc([N+](=O)[O-])cc1)NC(=O)[C@@H](NC(=O)[C@H](CCCN=C(N)N)NC(=O)CNC)C(C)C)[C@@H](C)CC)C(=O)O (H-[Sar]RV[Phe(4-NO2)]IHPI-OH) | 5 | 79.4 | – | 0
H-DRVYIHPL-OH | – | 1.66 | – | < 0.1
CC[C@H](C)[C@H](NC(=O)[C@H](Cc1ccc(O)cc1)NC(=O)[C@@H](NC(=O)[C@H](CCCN=C(N)N)NC(=O)CNC)C(C)C)C(=O)N[C@@H](Cc1c[nH]cn1)C(=O)N1CCC[C@H]1C(=O)N[C@@H](Cc1ccccc1)C(=O)O | 50 | – | – | –
CC[C@H](C)[C@H](NC(=O)[C@H](Cc1ccc(B(O)O)cc1)NC(=O)[C@@H](NC(=O)[C@H](CCCN=C(N)N)NC(=O)CNC)C(C)C)C(=O)N[C@@H](Cc1c[nH]cn1)C(=O)N1CCC[C@H]1C(=O)N[C@@H](Cc1ccccc1)C(=O)O (H-[Sar]RV[Phe(4-B(OH)2)]IHPF-OH) | – | – | – | 10
CC[C@H](C)[C@H](NC(=O)[C@H](Cc1ccc(N)cc1)NC(=O)[C@@H](NC(=O)[C@H](CCCN=C(N)N)NC(=O)CNC)C(C)C)C(=O)N[C@@H](Cc1c[nH]cn1)C(=O)N1CCC[C@H]1C(=O)N[C@@H](Cc1ccccc1)C(=O)O (H-[Sar]RV[Phe(4-NH2)]IHPF-OH) | – | – | – | 15
CC[C@H](C)[C@H](NC(=O)[C@H](Cc1ccc(S)cc1)NC(=O)[C@@H](NC(=O)[C@H](CCCN=C(N)N)NC(=O)CNC)C(C)C)C(=O)N[C@@H](Cc1c[nH]cn1)C(=O)N1CCC[C@H]1C(=O)N[C@@H](Cc1ccccc1)C(=O)O (H-[Sar]RV[X1]IHPF-OH) | – | > 1000 | – | 0.9
CC[C@H](C)[C@H](NC(=O)[C@H](Cc1ccc(SCNC(C)=O)cc1)NC(=O)[C@@H](NC(=O)[C@H](CCCN=C(N)N)NC(=O)CNC)C(C)C)C(=O)N[C@@H](Cc1c[nH]cn1)C(=O)N1CCC[C@H]1C(=O)N[C@@H](Cc1ccccc1)C(=O)O (H-[Sar]RV[X2]IHPF-OH) | – | 8.13 | – | 9
